Measurements from ChEMBL document CHEMBL2062504, “Diterpenoid alkaloids from the lateral root of Aconitum carmichaelii” (J Nat Prod, 2012).
Activity calls are given as the source filed them. The calls are words filed in the database; no cut-off is given here.

Key:
PC-12 = assay: Neuroprotective activity against serum starvation-induced cell death in rat PC12 cells assessed as cell viability at 10 uM incubated for 24 hrs prior to serum starvation measured after 24 hrs by MTT assay (reference value: 55.1+/-4.2%); format: functional; settings: read-out: Activity
HCT-8 = assay: Cytotoxicity against human HCT8 cells at 10 uM after 96 hrs by MTT assay; format: functional, cell-based
A549 = assay: Cytotoxicity against human A549 cells at 10 uM after 96 hrs by MTT assay; format: functional, cell-based
BGC-823 = assay: Cytotoxicity against human BGC823 cells at 10 uM after 96 hrs by MTT assay; format: functional, cell-based
MCF7 = assay: Cytotoxicity against human MCF7 cells at 10 uM after 96 hrs by MTT assay; format: functional, cell-based
Liver microsomes = assay: Antioxidant activity in rat liver microsome assessed as inhibition of FeSO4-induced lipid peroxidation at 10 uM incubated for 15 mins prior to FeSO4-challenge measured after 15 mins by modified thiobarbituric acid method; format: functional
Bel-7402 = assay: Cytotoxicity against human Bel7402 cells at 10 uM after 96 hrs by MTT assay; format: functional, cell-based
[1] = tested on: Peritoneal macrophage cell; assay: Antiinflammatory activity in mouse peritoneal macrophages assessed as inhibition of nitric oxide production at 10 uM; format: functional, cell-based
KETR3 = assay: Cytotoxicity against human Ketr3 cells at 10 uM after 96 hrs by MTT assay; format: functional, cell-based
WB-F344 = assay: Hepatoprotective activity against DL-galactosamine-induced cell death in rat WB-F344 cells at 10 uM incubated for 1 hr prior to DL-galactosamine-challenge measured after 24 hrs by MTT assay; format: functional, cell-based
Mus musculus = assay: Analgesic activity in mouse assessed as reduction in acetic acid-induced writhing at 5 mg/kg, ip relative to vehicle-treated control; format: functional; parameters: scale not given: the % may be the effect or the level left; settings: route intraperitoneal
In short: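 Mice dosed ip at 5 mg/kg, then given acetic acid to provoke writhing. Writhes were counted, and the value is the percent reduction in writhes compared with a blank control group, reported as mean ± deviation.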

SMILES | viability at 10 µM (PC-12) | Activity (HCT-8) | Activity (A549) | Activity (BGC-823) | Activity (MCF7) | inhibition (Liver microsomes) | Activity (Bel-7402) | inhibition [1] | Activity (KETR3) | Activity (WB-F344) | Activity (Mus musculus)
CCN1C[C@]2(COC)[C@H](O)C[C@H](OC)[C@]34C1[C@H]([C@H](OC)[C@H]23)[C@]1(O)[C@H]2[C@@H](OC(=O)c3ccccc3)[C@](O)(C[C@H]24)[C@@H](OC)[C@@H]1O | 70.8% | inactive | inactive | inactive | inactive | inactive | inactive | inactive | inactive | inactive | –
CCN1C[C@]2(COC)CC[C@H](OC)[C@]34C1[C@H]([C@H](O)[C@H]23)[C@]1(OC)[C@H]2[C@@H](OC(=O)c3ccccc3)[C@H](C[C@H]24)[C@@H](OC)[C@@H]1O | 75.8% | inactive | inactive | inactive | inactive | inactive | inactive | inactive | inactive | inactive | –
COC[C@]12CN(C)C3[C@@H]4[C@H](OC)[C@H]1[C@@]3([C@@H](OC)C[C@H]2O)[C@]1(O)C[C@@]2(O)[C@H](OC(=O)c3ccccc3)[C@@H]1[C@]4(OC)[C@@H](O)[C@@H]2OC (stereo in doubt; 7) | – | – | – | – | – | – | – | – | – | – | 35%
C=C1C[C@]23C4[C@@H](OC(=O)[C@@H](C)CC)[C@H]1[C@@H](O)[C@H]2[C@]12C[C@@H](OC(=O)C(C)C)C[C@]5(C)[C@H]1[C@H]([C@@H]3O)[N+](C)([C@H]42)[C@H]5O | – | inactive | inactive | inactive | inactive | inactive | inactive | inactive | inactive | inactive | –
COC[C@]12CN(C)C3[C@@H]4[C@H](OC)[C@H]1[C@@]3([C@@H](OC)C[C@H]2OC(C)=O)[C@@H]1C[C@@]2(O)[C@H](OC(=O)c3ccccc3)[C@@H]1[C@]4(O)[C@@H](OC(C)=O)[C@@H]2OC | – | inactive | inactive | inactive | inactive | inactive | inactive | inactive | inactive | inactive | –
COC[C@]12CN(C)C3[C@@H]4[C@H](OC)[C@H]1[C@@]3([C@@H](OC)C[C@H]2O)[C@]1(O)C[C@@]2(O)[C@H](OC(=O)c3ccccc3)[C@@H]1[C@]4(OC)[C@@H](O)[C@@H]2OC (stereo in doubt; 8) | – | – | – | – | – | – | – | – | – | – | 56%
CCN1C[C@]2(COC)[C@H](O)C[C@H](OC)[C@]34C1[C@H]([C@H](OC)[C@H]23)[C@]1(OC)[C@H]2[C@@H](OC(=O)c3ccccc3)[C@](O)(C[C@]24O)[C@@H](OC)[C@@H]1O | – | inactive | inactive | inactive | inactive | inactive | inactive | inactive | inactive | inactive | –
COC[C@]12CN(C)C3[C@@H]4[C@H](OC)[C@H]1[C@@]3([C@@H](OC)C[C@H]2O)[C@@H]1C[C@@]2(O)[C@H](OC(=O)c3ccccc3)[C@@H]1[C@]4(OC(=O)c1ccccc1)[C@@H](O)[C@@H]2OC | 74.7% | inactive | inactive | inactive | inactive | inactive | inactive | inactive | inactive | inactive | –
COC[C@]12CN(C)C3[C@@H]4[C@H](OC)[C@H]1[C@@]3([C@@H](OC)C[C@H]2OC(C)=O)[C@]1(O)C[C@@]2(O)[C@H](OC(=O)c3ccccc3)[C@@H]1[C@]4(OC)[C@@H](O)[C@@H]2OC | – | inactive | inactive | inactive | inactive | inactive | inactive | inactive | inactive | inactive | –
CCO[C@]12[C@H]3[C@@H](OC(=O)c4ccccc4)[C@H](C[C@H]3[C@@]34C5[C@@H]1[C@H](O)[C@@H]3[C@@](COC)(CC[C@@H]4OC)CN5CC)[C@@H](OC)[C@@H]2O | – | inactive | inactive | inactive | inactive | inactive | inactive | inactive | inactive | inactive | –
CCN1C[C@]2(COC)CC[C@H](O)[C@]34C1[C@H](C[C@H]23)[C@]1(O)[C@H]2[C@@H](OC(=O)c3ccccc3)[C@H](C[C@H]24)[C@@H](OC)[C@@H]1O | – | inactive | inactive | inactive | inactive | inactive | inactive | inactive | inactive | inactive | –
CCN1C(=O)[C@]2(COC)CC[C@H](OC)[C@]34C1[C@H]([C@H](OC)[C@H]23)[C@]1(OC(C)=O)[C@H]2[C@@H](OC(=O)c3ccccc3)[C@](O)(C[C@H]24)[C@@H](OC)[C@@H]1O | – | inactive | inactive | inactive | inactive | inactive | inactive | inactive | inactive | inactive | –
CCN1C[C@]2(COC)CC[C@H](OC)[C@]34C1[C@H]([C@H](OC)[C@H]23)[C@]1(OC(C)=O)[C@H]2[C@@H](OC(=O)c3ccccc3)[C@H](C[C@H]24)[C@@H](OC)[C@@H]1O | – | inactive | inactive | inactive | inactive | inactive | inactive | inactive | inactive | inactive | –
CCN1C[C@]2(COC)CC[C@H](OC)[C@]34C1[C@H]([C@H](O)[C@H]23)[C@]1(O)[C@H]2[C@@H](OC(=O)c3ccccc3)[C@H](C[C@H]24)[C@@H](OC)[C@@H]1O | – | inactive | inactive | inactive | inactive | inactive | inactive | inactive | inactive | inactive | –
